Measurements from ChEMBL document CHEMBL3997777, “Pterosin Sesquiterpenoids from Pteris cretica as Hypolipidemic Agents via Activating Liver X Receptors” (J Nat Prod, 2016).
Calls of active or inactive are those of the source. The rule behind the calls is not given here.

Tests used:
[1] = Cytotoxicity against HEK293T cells assessed as cell viability at 10 uM after 24 hrs by MTT assay relative to control; type: cell-based, HEK-293T; settings: human, read-out: Activity
Method in brief: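 HEK 293T cells in DMEM/10% FBS at 37 °C, 5% CO2, exposed to compounds at 10 μM for 24 h in triplicate. MTT (2.5 mg/mL) added for 4 h, then DMSO. Absorbance read at 492 nm after 20 min shaking. Survival = (A sample − A blank)/(A control − A blank) × 100%.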

Mus musculus [2] = organism: Mus musculus; assay: Activation of LXR in mouse 3T3L1 preadipocytes assessed as decrease in triglyceride level up to 10 uM […] measured on day 6 by Oil Red O staining based assay; type: cell-based
Method in brief: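 3T3-L1 adipocytes differentiated over 6 days (IBMX/dexamethasone/insulin/biotin for 3 days, then insulin only), compound in DMSO present throughout. Day 6 cells fixed in 4% formaldehyde for 1 h at room temperature, then stained with 0.35% Oil Red O stock diluted 3:2 in water for 30 min at 60 °C. Washed, then imaged at 4× magnification.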

Mus musculus [3] = organism: Mus musculus; assay: Activation of LXR in mouse 3T3L1 preadipocytes assessed as decrease in triglyceride level for 3 days measured on day 6; type: cell-based
Method in brief: (§1)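 3T3-L1 cells grown in DMEM/10% FBS. Two days post-confluence (day 0), switched to differentiation medium (insulin 2 μg/mL, dexamethasone 100 ng/mL, IBMX 0.5 mM, biotin 10 ng/mL) for 3 days, then insulin-only medium for 3 more days. Compounds in DMSO (<0.1%) present throughout differentiation. Day 6 cells PBS-washed and lysed, TG measured by kit, expressed relative to vehicle; mean ± SD, three independent experiments.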

[4] = target: T1, Oxysterols receptor LXR-alpha (Homo sapiens) (UniProt Q13133); assay: Activation of human LXRalpha expressed in HEK293 cells co-expressing human RXRalpha at 10 uM after 20 hrs by luciferase reporter gene assay; type: cell-based
T1 sequence (whole entry): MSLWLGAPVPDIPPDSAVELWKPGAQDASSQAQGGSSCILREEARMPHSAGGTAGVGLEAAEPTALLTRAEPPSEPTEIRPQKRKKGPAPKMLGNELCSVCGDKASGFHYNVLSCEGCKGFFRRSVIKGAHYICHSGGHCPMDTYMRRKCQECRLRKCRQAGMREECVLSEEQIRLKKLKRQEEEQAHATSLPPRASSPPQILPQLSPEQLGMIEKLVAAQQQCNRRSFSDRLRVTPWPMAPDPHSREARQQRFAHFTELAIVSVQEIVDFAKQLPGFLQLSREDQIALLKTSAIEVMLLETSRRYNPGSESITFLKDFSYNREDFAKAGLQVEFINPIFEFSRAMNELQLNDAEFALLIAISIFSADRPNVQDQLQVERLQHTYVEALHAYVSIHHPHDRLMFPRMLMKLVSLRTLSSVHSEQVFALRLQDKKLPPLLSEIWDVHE
Method in brief: (§2)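 HEK 293T cells seeded at 3 × 10^4/well and attached 12 h. Cotransfected by lipofection with hLXRα or rLXRβ receptor plasmid plus hRXRα, a DR-4 LXRE firefly luciferase reporter and a CMV renilla control. Compounds added 10 h later; 0.1% DMSO vehicle. Luminescence read 20 h after treatment, firefly normalized to renilla, fold over vehicle; mean ± SD, three independent experiments.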

[5] = target: T2, Oxysterols receptor LXR-beta (Rattus norvegicus) (UniProt Q62755); assay: Activation of rat LXRbeta expressed in HEK293 cells co-expressing human RXRalpha at 10 uM after 20 hrs by luciferase reporter gene assay; type: cell-based; method in brief: as §2
T2 sequence (whole entry): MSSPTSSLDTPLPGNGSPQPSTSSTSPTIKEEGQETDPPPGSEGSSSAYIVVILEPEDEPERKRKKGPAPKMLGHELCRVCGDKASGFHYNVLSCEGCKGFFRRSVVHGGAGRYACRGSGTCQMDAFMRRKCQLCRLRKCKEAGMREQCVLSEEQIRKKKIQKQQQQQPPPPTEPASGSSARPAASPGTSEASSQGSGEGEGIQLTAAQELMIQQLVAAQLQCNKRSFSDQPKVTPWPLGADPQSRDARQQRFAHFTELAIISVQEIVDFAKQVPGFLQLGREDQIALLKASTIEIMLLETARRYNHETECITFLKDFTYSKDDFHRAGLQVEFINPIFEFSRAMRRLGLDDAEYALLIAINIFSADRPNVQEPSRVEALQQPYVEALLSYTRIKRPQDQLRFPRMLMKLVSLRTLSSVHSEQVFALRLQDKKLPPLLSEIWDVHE

Mus musculus [6] = organism: Mus musculus; assay: Activation of LXR in mouse 3T3L1 preadipocytes assessed as decrease in triglyceride level at 1 to 10 uM for 3 days measured on day 6; type: cell-based; method in brief: as §1

SMILES | viability at 24 h, 10 µM [1] [%] | also measured
Cc1cc2c(c(C)c1CCO)C(=O)[C@](C)(O)[C@@H]2O | 100 | 
Cc1c(CCO)c(CO)cc2c1C(=O)[C@@H](C)[C@@H]2O | 100 | 
Cc1cc2c(c(CO)c1CCO)C(=O)[C@](C)(CO)[C@@H]2O | 100 | 
Cc1cc2c(c(C)c1CCO)C(=O)[C@@H](C)[C@@H]2O | 100 | Activity (Mus musculus [2]): Active; Activity (Mus musculus [3]): Dose-dependent effect
Cc1cc2c(c(CO)c1CCO)C(=O)[C@@H](C)[C@@H]2O | 100 | 
O=C(O)Cc1cccc(OCCCN(Cc2cccc(C(F)(F)F)c2Cl)CC(c2ccccc2)c2ccccc2)c1 |  | Activity [4]: Active; Activity [5]: Active
Cc1cc2c(c(C)c1CCO)C(=O)[C@@](C)(O)[C@@H]2O | 100 | 
C=C1[C@@H]2CC[C@H]3[C@]4(C)C[C@H](O)CC(C)(C)[C@H]4[C@H](O)C[C@]3(C2)[C@H]1O | 100 | 
Cc1cc2c(c(C)c1CCO)C(=O)[C@H](C)[C@@H]2O | 100 | 
Cc1cc2c(c(C)c1CCO[C@@H]1O[C@H](CO)[C@@H](O)[C@H](O)[C@H]1O)C(=O)[C@H](C)[C@@H]2O | 100 | 
C=C1[C@@H]2CC[C@H]3[C@]4(C)C[C@H](O[C@@H]5O[C@H](CO)[C@@H](O)[C@H](O)[C@H]5O)CC(C)(C)[C@H]4CC[C@]3(C2)[C@H]1O | 100 | 
CC1(C)C[C@@H](O)C[C@]2(C)[C@@H]1CC[C@@]13C[C@@H](CC[C@@H]21)[C@@](O)(CO)[C@@H]3O | 100 | 
CC1(C)C[C@@H](O)C[C@]2(C)[C@@H]1[C@H](O)C[C@@]13C[C@@](O)(CC[C@H]12)[C@](C)(O)C3 | 100 | Activity (Mus musculus [2]): Active; Activity (Mus musculus [3]): Dose-dependent effect
Cc1cc2c(c(C)c1CCO)C(=O)C(C)(C)[C@@H]2O | 100 | 
Cc1cc2c(c(C)c1CCO[C@@H]1O[C@H](CO)[C@@H](O)[C@H](O)[C@H]1O)C(=O)[C@@H](C)[C@@H]2O | 100 | 
CC1(C)C[C@@H](O)C[C@]2(C)[C@@H]1[C@H](O)C[C@@]13C[C@@H](CC[C@H]12)[C@](C)(O)C3 | 100 | Activity (Mus musculus [2]): Active; Activity (Mus musculus [3]): Dose-dependent effect
Cc1cc2c(c(C)c1CCO)C(=O)[C@](C)(CO)[C@@H]2O | 100 | 
CC1(C)C[C@@H](O[C@@H]2O[C@H](CO)[C@@H](O)[C@H](O)[C@H]2O)C[C@]2(C)[C@@H]1CC[C@@]13C[C@@H](CC[C@H]12)[C@](C)(O)C3 | 100 | 
Cc1cc2c(c(CO)c1CCO)C(=O)[C@@](C)(O)C2=O | 100 | 
Cc1c(CCO)c(CO)cc2c1C(=O)[C@H](C)[C@@H]2O | 100 | Activity (Mus musculus [2]): Active; Activity (Mus musculus [3]): Dose-dependent effect; Activity [4]: Active; Activity [5]: Active
COc1ccc2cc3[n+](cc2c1OC)CCc1cc2c(cc1-3)OCO2 |  | Activity (Mus musculus [6]): Active
Cc1cc2c(c(CO)c1CCO)C(=O)[C@H](C)[C@@H]2O | 100 | 
C=C1[C@@H]2CC[C@H]3[C@]4(C)C[C@H](O)CC(C)(C)[C@H]4CC[C@]3(C2)[C@H]1O | 100 | 
Cc1cc2c(c(C)c1CCO[C@@H]1O[C@H](CO)[C@@H](O)[C@H](O)[C@H]1O)C(=O)C(C)(C)[C@H]2O | 100 | 
